Screening results (PubChem)
GASC-1 inh: inhibitors of human GASC-1 (JMJD2C) demethylase; Q9H3R0; GST-JMJD2C(1-420) H3K9me3 demethylation, DELFIA europium; inhibition, % at 2.35 µM; actives 0.069% (n = 330,000);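 active means more than half of a compound's replicate wells show inhibition beyond 50%, single wells judged on their own value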;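 further: signal counts dimethyl H3K9 product captured on neutravidin plate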
Target sequence (Q9H3R0 1-420 limits assumed): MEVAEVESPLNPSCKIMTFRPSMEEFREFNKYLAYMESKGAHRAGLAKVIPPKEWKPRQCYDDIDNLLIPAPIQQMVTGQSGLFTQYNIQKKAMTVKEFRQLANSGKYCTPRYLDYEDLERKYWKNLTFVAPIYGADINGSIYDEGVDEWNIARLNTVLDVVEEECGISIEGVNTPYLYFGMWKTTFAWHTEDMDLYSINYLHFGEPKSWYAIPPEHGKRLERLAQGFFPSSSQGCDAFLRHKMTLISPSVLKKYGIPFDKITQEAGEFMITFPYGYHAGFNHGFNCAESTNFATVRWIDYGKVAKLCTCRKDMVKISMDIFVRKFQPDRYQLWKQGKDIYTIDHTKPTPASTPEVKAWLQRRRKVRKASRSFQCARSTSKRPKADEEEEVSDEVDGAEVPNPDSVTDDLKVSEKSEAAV
UCH37 DUB inh: inhibitors of human deubiquitinating enzyme UCH37 | purified proteasome/UCH37, Ub-AMC cleavage fluorescence | Q9Y5K5 | inhibition, % (concentration not given with the values) | actives 0.33% (n = 330,000) | AID 588478;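 active means mean inhibition over replicate wells above about 20%, limit read from the data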
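Assay system: Proteasome-bound UCH37. Buffer or medium: pH 7.4 Tris-HCl (50 mM) with ovalbumin, ATP-MgCl2, DTT. Incubation: 30 min preincubation with enzyme, 25 min cleavage at room temperature. Measured by: fluorescence, ex 355 nm, em 460 nm. Read-out basis: percent inhibition. Control set: wells without proteasome as full block, compound-free enzyme plus substrate as uninhibited.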
A3A deaminase: human APOBEC3A DNA deaminase inhibition; P31941; recombinant A3A, FAM/TAMRA ssDNA deamination fluorescence; inhibition, % at 20 µM; actives 0.41% (n = 330,000); AID 493011;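 active means at least 40% inhibition at 20 µM here, with at most 30% in a related deaminase screen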
A3G deaminase: blocks human APOBEC3G single-stranded DNA deamination; inhibition, % at 20 µM; actives 0.28% (n = 330,000); recombinant A3G, ssDNA deamination FAM/TAMRA fluorescence; Q9HC16;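 active means inhibition of at least 40% at 20 µM, with no more than 30% in the related APOBEC3A deaminase screen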
Of the large screens only hits and unclear results are named; the others gave an inactive call. The list is not random: actives were taken first. Their share in the collection is about 0.97%.

Cc1[nH]n(-c2ccccc2)c(=O)c1C(C[N+](=O)[O-])c1ccc(F)cc1 (stereo not given)	none
CC(=O)Nc1nc(SCC(=O)NCC2CCCO2)[nH]c(=O)c1NC(=O)c1cccs1 (stereo not given)	none
COc1cccc(/C(O)=C2/C(=O)C(=O)N(CCCN3CCOCC3)C2c2ccncc2)c1 (stereo not given)	UCH37 DUB inh 20
CC(C)NC(=O)Nc1cccc2c1O[C@H](CN(C)C(=O)NC(C)C)[C@@H](C)CN([C@H](C)CO)C2=O	UCH37 DUB inh 20
O=C(NC(Cc1ccccc1)C(=O)O)/C(=C/c1ccccc1)NC(=O)c1cccc(Br)c1 (stereo not given)	UCH37 DUB inh 31
S=c1[nH]nc(-c2ccco2)n1N=C/C(Cl)=C/c1ccccc1	none (no result: GASC-1 inh, A3A deaminase, A3G deaminase)
CC1(C)CNc2cc([N+](=O)[O-])ccc2S1	UCH37 DUB inh 26
Oc1ccccc1C=NN1CCCCC1	none (no result: GASC-1 inh, A3A deaminase, A3G deaminase)
CC1(c2nnc(Cc3ccccc3)o2)CC(c2c(Cl)cccc2Cl)=NO1 (stereo not given)	none
COc1ccc(C2CC(=O)N3CN(c4ccccc4F)CSC3=C2C#N)cc1OC (stereo not given)	A3G deaminase 46
CCCCCCC(=O)N(O)C1CC(=O)N(c2ccc(C)cc2)C1=O (stereo not given)	none
C[C@H](CO)N1C[C@H](C)[C@@H](CN(C)S(=O)(=O)c2cccs2)Oc2c(NC(=O)CCC(F)(F)F)cccc2C1=O	GASC-1 inh 52
CC1(C)Oc2ccc3ccc(=O)oc3c2/C(=C/N)C1=O	none
COc1cc(C=NNC(=O)c2cn(-c3cccc(C)n3)cn2)ccc1O	none (no result: GASC-1 inh, A3A deaminase, A3G deaminase)
CC1(c2nnc(Cc3ccccc3)o2)CC(c2ccc(Cl)cc2)=NO1 (stereo not given)	UCH37 DUB inh 28
O=C(CC(c1ccccc1)c1ccccc1)Nc1ccc(Cl)cn1	UCH37 DUB inh 34
Cc1ccc(C=NNC(=O)CC2N=C(Cc3ccccc3)NNC2=O)cc1 (stereo not given)	none (no result: GASC-1 inh, A3A deaminase, A3G deaminase)
COC(=O)/C=C1\S/C(=N/NC(=O)c2ccc(OC)cc2)NC1=O	none
Cc1ccc(CN2CCN(N=Cc3ccc(C)s3)CC2)cc1	none (no result: GASC-1 inh, A3A deaminase, A3G deaminase)
O=C1CCN(CCCc2ccccc2)CCN1[C@H](CO)c1ccccc1	UCH37 DUB inh 28
COc1ccc(S(=O)(=O)n2nc(OC(=O)c3ccccc3)cc2N)cc1	none
CCc1ccc(S(=O)(=O)NN=C(C)c2ccncc2)cc1	none (no result: GASC-1 inh, A3A deaminase, A3G deaminase)
COCCN1C(=O)N[C@H](c2cccc(C(F)(F)F)c2)C(C(=O)OC)=C1C	none
CCN1CCN(c2ccc(S(=O)(=O)N3CCOCC3)cc2NC(=O)CC(C)C)CC1	none
CCOc1ccc(C(Nc2cccnc2)c2cc(Cl)c3cccnc3c2O)cc1 (stereo not given)	UCH37 DUB inh 22
O=C(/C=C/c1ccc(O)cc1)c1ccc(NC2=C(N3CCCCC3)C(=O)c3ccccc3C2=O)cc1	GASC-1 inh inconclusive, UCH37 DUB inh 22
CCOC(=O)[C@H]1[C@H]2COc3ccc(OC)cc3[C@@H]2N2C(=O)c3cc(C)ccc3NC(=O)[C@@]12C	GASC-1 inh 52
O=C(Nc1ccc(N2CCN(Cc3ccccc3Cl)CC2)cc1)c1cccnc1	none
O=C(COC(=O)C1CC(=O)N(c2ccc3c(c2)OCCO3)C1)NC1CCCc2ccccc21 (stereo not given)	UCH37 DUB inh 22
O=C(O)CCCC[C@@H]1SC[C@@H]2NC(=O)N[C@@H]21	GASC-1 inh 96
Cc1c(CN(C)C)c2c(n1C)C(=O)c1ccc(Br)cc1-2	none
CN1CCN(c2ccc(S(=O)(=O)N3CCCCC3)cc2NC(=O)/C=C/c2ccc(OC(F)F)cc2)CC1	none
Cc1ccc(C2OC(=O)C=C2c2ccccc2)cc1 (stereo not given)	UCH37 DUB inh 24
CCOC(=O)Cn1cnc2c(cnn2-c2ccc(Cl)cc2)c1=O	none
CCOc1ccc(CC2S/C(=N/N=Cc3ccco3)NC2=O)cc1 (stereo not given)	none (no result: GASC-1 inh, A3A deaminase, A3G deaminase)
C[C@H](CO)N1C[C@H](C)[C@@H](CN(C)S(=O)(=O)c2ccccc2)Oc2c(NC(=O)CCC(F)(F)F)cccc2C1=O	GASC-1 inh 53
CNC[C@@H]1Oc2c(NC(=O)Nc3ccccc3)cccc2C(=O)N([C@@H](C)CO)C[C@H]1C	GASC-1 inh 51
CC[n+]1c(C=C2C=C(C)OC(C)=C2)sc2ccccc21	UCH37 DUB inh 23
O=C(NN=Cc1ccc(N2CCCC2)c([N+](=O)[O-])c1)c1cccnc1	UCH37 DUB inh 21 (no result: GASC-1 inh, A3A deaminase, A3G deaminase)
O=C(NN=Cc1ccc(F)c(F)c1)c1cccc(S(=O)(=O)N2CCCCC2)c1	none (no result: GASC-1 inh, A3A deaminase, A3G deaminase)
C(=NNc1ccccn1)c1cccnc1	none (no result: GASC-1 inh, A3A deaminase, A3G deaminase)
Cn1c(=O)c(C(=O)COC(=O)c2cc(C3CC3)nc3ccccc23)c(N)n(Cc2ccccc2)c1=O	none
CCOC(=O)C1CCN(C(=O)COC(=O)c2ccc([N+](=O)[O-])o2)CC1	UCH37 DUB inh 20
O=C(Nc1ccc(N2CCCCC2)cc1)c1cccnc1	UCH37 DUB inh 29
